Consider ten compounds from ChEMBL document CHEMBL1152792, “Synthesis and anticonvulsant activity of amino acid-derived sulfamides” (J Med Chem, 2009).

The test system of data set [1] is Mus musculus. The data set can be described thus: Anticonvulsant activity in albino mouse at 300 mg/kg, ip after 0.5 hrs by PTZ test. The format is functional, organism-based. On the set-up: dose 300 mg/kg. An outline of the steps: (§1)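 NIH Anticonvulsant Drug Development (ADD) program phase I screen in adult male albino mice (18–23 g). Compound given ip in 30% PEG 400 and 10% water at 0.01 mL/g body weight. Seizures were induced electrically (MES) or chemically (PTZ), and animals were tested 0.5 and 4 h after dosing. Result scored as protected/tested animals.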

In data set [2] the test system is Mus musculus. Put plainly: Toxicity in albino mouse at 100 mg/kg, ip after 0.5 hrs by rotarod test. The format is organism-based. More on the design: dose 100 mg/kg, route intraperitoneal. The following applies: in vivo. The gist of the method: (§2)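 Neurotoxicity was screened by the standardized rotarod test in the ADD phase I protocol. Adult male albino mice (18–23 g) received compound ip in 30% PEG 400 and 10% water at 0.01 mL/g. Animals were tested 0.5 and 4 h post-dose. Result scored as toxic/tested animals.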
(In general: The rotarod test checks motor coordination on a turning rod.)

In data set [3] the test system is Mus musculus. The data set can be described thus: Anticonvulsant activity in albino mouse at 30 mg/kg, ip after 4 hrs by PTZ test. More on the design: dose 30 mg/kg. The format is functional, organism-based. The gist of the method: as §1
Data set [4] deals with Mus musculus. Put plainly: Anticonvulsant activity in albino mouse at 300 mg/kg, ip after 4 hrs by MES test. The format is functional, organism-based. On the set-up: dose 300 mg/kg. An outline of the steps:
as §1

The test system of data set [5] is Mus musculus. The data set can be described thus: Anticonvulsant activity in albino mouse at 30 mg/kg, ip after 0.5 hrs by MES test. The format is functional, organism-based. More on the design: dose 30 mg/kg. The gist of the method: as §1
The test system of data set [6] is Mus musculus. Put plainly: Anticonvulsant activity in albino mouse at 100 mg/kg, ip after 0.5 hrs by PTZ test. On the set-up: dose 100 mg/kg. Type of data set: functional, organism-based. The gist of the method:
as §1

The test system of data set [7] is Mus musculus. Put plainly: Toxicity in albino mouse at 300 mg/kg, ip after 4 hrs by rotarod test. The format is organism-based. More on the design: dose 300 mg/kg, route intraperitoneal. The following applies: in vivo. The gist of the method:
as §2

Data set [8] concerns Mus musculus. The data set can be described thus: Anticonvulsant activity in albino mouse at 100 mg/kg, ip after 0.5 hrs by MES test. The format is functional, organism-based. On the set-up: dose 100 mg/kg. The gist of the method:
as §1

The test system of data set [9] is Mus musculus. Put plainly: Toxicity in albino mouse at 100 mg/kg, ip after 4 hrs by rotarod test. The format is organism-based. More on the design: dose 100 mg/kg, route intraperitoneal. The note with it: in vivo. The gist of the method:
as §2

Data set [10] concerns Mus musculus. The data set can be described thus: Anticonvulsant activity in albino mouse at 300 mg/kg, ip after 4 hrs by PTZ test. Type of data set: functional, organism-based. On the set-up: dose 300 mg/kg. The gist of the method:
as §1

The test system of data set [11] is Mus musculus. Put plainly: Anticonvulsant activity in albino mouse at 100 mg/kg, ip after 4 hrs by PTZ test. The format is functional, organism-based. More on the design: dose 100 mg/kg. An outline of the steps:
as §1

The subject of data set [12] is Mus musculus. Put plainly: Toxicity in albino mouse at 300 mg/kg, ip after 0.5 hrs by rotarod test. The following applies: in vivo. More on the design: dose 300 mg/kg, route intraperitoneal. The format is organism-based. An outline of the steps:
as §2

In data set [13] the test system is Mus musculus. The data set can be described thus: Toxicity in albino mouse at 30 mg/kg, ip after 0.5 hrs by rotarod test. On the set-up: dose 30 mg/kg, route intraperitoneal. The format is organism-based. The following applies: in vivo. An outline of the steps: as §2
Data set [14] has as its system Mus musculus. The data set can be described thus: Toxicity in albino mouse at 30 mg/kg, ip after 4 hrs by rotarod test. The note with it: in vivo. On the set-up: dose 30 mg/kg, route intraperitoneal. The format is organism-based. The gist of the method: as §2
The subject of data set [15] is Mus musculus. The data set can be described thus: Anticonvulsant activity in albino mouse at 30 mg/kg, ip after 0.5 hrs by PTZ test. The format is functional, organism-based. More on the design: dose 30 mg/kg. An outline of the steps:
as §1

In data set [16] the test system is Mus musculus. The data set can be described thus: Anticonvulsant activity in albino mouse at 30 mg/kg, ip after 4 hrs by MES test. Type of data set: functional, organism-based. More on the design: dose 30 mg/kg. The gist of the method: as §1
Data set [17] has as its system Mus musculus. Put plainly: Anticonvulsant activity in albino mouse at 100 mg/kg, ip after 4 hrs by MES test. The format is functional, organism-based. On the set-up: dose 100 mg/kg. The gist of the method: as §1
The subject of data set [18] is Mus musculus. Put plainly: Anticonvulsant activity in albino mouse at 300 mg/kg, ip after 0.5 hrs by MES test. Type of data set: functional, organism-based. More on the design: dose 300 mg/kg. The gist of the method: as §1

Activity calls are given as the source filed them. No cut-off for these calls is given here.

For `COC(=O)CCNS(=O)(=O)NC(=O)OC(C)(C)C`, the result in data set [1], in data set [3], in data set [4], in [5], in data set [6] and in [8] was inactive. Further, the outcome in data set [10], in [11], in data set [15], in data set [16] and in data set [17] was inactive. Moreover, the Activity entry in data set [2], in data set [7], in data set [9], in data set [12], in [13] and in data set [14] was “Non-toxic” each time.
Turning to `COC(=O)[C@H](C)NS(=O)(=O)N[C@@H](C)C(=O)OC`, the result in data set [1], in data set [3], in data set [4], in data set [18], in [5] and in [6] was inactive. The outcome in data set [8], in data set [10], in [11], in [15], in data set [16] and in [17] was inactive. Also, the Activity entry in data set [2], in data set [7], in data set [9], in [12], in data set [13] and in data set [14] was “Non-toxic” throughout.
With `COC(=O)CNS(=O)(=O)N(Cc1ccccc1)C(=O)OC(C)(C)C`, the result in [1], in data set [3], in data set [4], in data set [18], in data set [5] and in data set [6] was inactive. The result in data set [8], in [10], in [11], in data set [15], in data set [16] and in [17] was inactive. Besides, the Activity entry in [2], in data set [7], in [9], in [12], in [13] and in data set [14] was “Non-toxic” throughout.
Turning to `COC(=O)CNS(=O)(=O)NC(=O)OC(C)(C)C`, the result in data set [1], in [3], in data set [4], in [18], in data set [5] and in [6] was inactive. For the same compound, the result in data set [8], in data set [10], in data set [11], in [15], in data set [16] and in data set [17] was inactive. Moreover, the Activity result in [2], in data set [7], in data set [9], in data set [12], in data set [13] and in data set [14] was “Non-toxic” throughout.
Consider `COC(=O)CCNS(=O)(=O)NCCC(=O)OC`, for which the outcome in [1], in [3], in data set [4], in data set [5], in data set [6] and in data set [10] was inactive. Also, the outcome in data set [11], in [15], in data set [16] and in data set [17] was inactive. The Activity entry in [2], in [7], in data set [9], in data set [12], in [13] and in [14] was “Non-toxic” throughout.
As to `COC(=O)[C@@H](NS(=O)(=O)N[C@H](C(=O)OC)C(C)C)C(C)C`, the outcome in data set [1], in data set [3], in data set [4], in data set [5], in data set [6] and in data set [10] was inactive. In addition, the result in data set [11], in data set [15], in data set [16] and in data set [17] was inactive. Moreover, the Activity entry in data set [2], in data set [7], in data set [9], in data set [12], in data set [13] and in data set [14] was “Non-toxic” in each case.
`COC(=O)[C@@H](C)NS(=O)(=O)NC(=O)OC(C)(C)C`: the result in data set [1], in [3], in data set [4], in data set [18], in [5] and in [6] was inactive. In addition, the result in [8], in data set [10], in data set [11], in data set [15], in [16] and in data set [17] was inactive. For the same compound, the Activity result in data set [2], in data set [7], in data set [9], in [12], in data set [13] and in data set [14] was “Non-toxic” each time.
Consider `COC(=O)CCNS(=O)(=O)NC1CCCCC1`, for which the Activity result in data set [2], in data set [7], in data set [9], in [12], in [13] and in data set [14] was “Non-toxic” each time. Besides, the result in data set [4], in data set [18], in data set [5] and in data set [16] was inactive.
As to `COC(=O)CCNS(=O)(=O)NCc1ccccc1`, the outcome in data set [1], in data set [4], in data set [5], in [6], in data set [10] and in data set [11] was inactive. For the same compound, the result in data set [15], in data set [16] and in data set [17] was inactive. The Activity result in [2], in [7], in data set [9], in [12], in data set [13] and in data set [14] was “Non-toxic” throughout.
Regarding `CCCC(CCC)CN(C(=O)OC(C)(C)C)S(=O)(=O)NCC(=O)OC`, the result in data set [1], in data set [3], in data set [18], in data set [5], in data set [6] and in data set [8] was inactive. The outcome in data set [10], in data set [11], in [15], in [16] and in [17] was inactive. Further, the Activity result in data set [2], in data set [7], in data set [9], in data set [12], in data set [13] and in [14] was “Non-toxic” each time.
